From ChEMBL document CHEMBL1128750 (J Med Chem, 1995)

How the values were obtained:
MCF7 = assay: In vitro cytotoxicity against hormone-responsive MCF-7 cell line.; type: functional, cell-based; details: Homo sapiens
Method in brief: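 MCF-7 cells kept in DMEM with L-glutamine, gentamycin, fungisone, insulin and 5% FBS. For the assay, 5 × 10³ cells/well were plated in DMEM with 2% carbon-stripped FBS and held 24 h at 37 °C. Compounds were then added in fresh medium for 24 h. Viable cells were read by MTT, triplicate wells per concentration, and IC50 was taken from four concentrations.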

[1] = (§1) Inhibition of calmodulin-dependent Phosphodiesterase
Method in brief: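 Calmodulin-dependent cAMP phosphodiesterase assayed with cyclic [8-3H]AMP as substrate. Tritiated AMP was converted to adenosine by snake venom 5'-nucleotidase, and nucleosides were separated from substrate on Dowex anion exchange resin with 3 mM acetic acid. Basal, calmodulin-independent activity was taken with 1 mM EGTA. Compounds were added in DMSO at several concentrations. IC50 is the mean of triplicates ± standard error.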

[2] = as §1; remark: listed apart in the source

| IC50 [1] [µM] | SMILES | IC50 (MCF7) [µM] | IC50 [2] [µM] |
| --- | --- | --- | --- |
| 1.4 | CC/C(=C(\c1ccc(I)cc1)c1ccc(OCCCN(C)C)cc1)c1ccccc1 |  |  |
| 1 | CC/C(=C(\c1ccc(I)cc1)c1ccc(OCCCCN2CCCC2)cc1)c1ccccc1 | 4 |  |
| 1.3 | CC/C(=C(\c1ccc(I)cc1)c1ccc(OCCCCN(C)C)cc1)c1ccccc1 |  |  |
| 1.1 | CC/C(=C(\c1ccc(I)cc1)c1ccc(OCCCN2CCCC2)cc1)c1ccccc1 | 4.5 |  |
| 3.7 | CCCCc1ccc(/C(=C(\CC)c2ccccc2)c2ccc(OCCN(C)C)cc2)cc1 |  |  |
| 4.6 | C#Cc1ccc(/C(=C(\CC)c2ccccc2)c2ccc(OCCN(C)C)cc2)cc1 |  |  |
| 3.3 | C#Cc1ccc(/C(=C(\CC)c2ccccc2)c2ccc(OCCN3CCCC3)cc2)cc1 | 14.7 |  |
| 2.3 | CC/C(=C(\c1ccc(I)cc1)c1ccc(OCCN(C)C)cc1)c1ccccc1 |  |  |
| 1.8 | CCCCc1ccc(/C(=C(\CC)c2ccccc2)c2ccc(OCCN3CCCC3)cc2)cc1 |  |  |
| 1.5 | CC/C(=C(\c1ccc(I)cc1)c1ccc(OCCN2CCCC2)cc1)c1ccccc1 [IDOXIFENE] | 7.3 |  |
|  | CC/C(=C(\c1ccccc1)c1ccc(OCCN(C)C)cc1)c1ccccc1 [TAMOXIFEN] | 14 | 6.8 |

| SMILES | IC50 [1] [µM] | IC50 (MCF7) [µM] | IC50 [2] [µM] |
| --- | --- | --- | --- |
| CC/C(=C(\c1ccc(O)cc1)c1ccc(OCCN(C)C)cc1)c1ccccc1 | 19 | 15.5 |  |
